Measurements: ChEMBL document CHEMBL4480406, “Discovery of an SSTR2-Targeting Maytansinoid Conjugate (PEN-221) with Potent Activity in Vitro and in Vivo” (J Med Chem, 2019)
Activity calls are given as the source filed them. The rule behind the calls is not given here.

Key:
[1] = target: T1, Somatostatin receptor type 2 (Homo sapiens, UniProt P30874); assay: Displacement of [125I]somatostatin from human SSTR2 expressed in CHO-K1 cell membranes after 240 mins
In short: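 Membranes from CHO-K1 cells stably expressing human SSTR2, prepared in modified HEPES pH 7.4. Nonspecific binding was defined with 1 µM somatostatin. Bound ligand was measured by filtration, 3 washes and counting. Six test concentrations were run, top 10 nM, in five-fold dilutions.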

NCI-H524 [2] = assay: Cytotoxicity in human NCI-H524 cells pre-incubated for 2 hrs followed by compound wash out and subsequently incubated for 70 hrs by Cell Titer Glo assay; type: functional, cell-based
In short: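 Cells were then spun, washed with fresh medium, resuspended and grown a further 70 h. Proliferation was read by CellTiter-Glo luminescence, and % inhibition calculated relative to vehicle. IC50 came from a four-parameter nonlinear fit.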

[3] = target: T1, Somatostatin receptor type 2; assay: Binding affinity to human SSTR2 expressed in CHO-K1 cells assessed as induction of SSTR2 internalization after 4 hrs by chemiluminescent assay; type: cell-based
NCI-H524 [4] = assay: Cytotoxicity in human NCI-H524 cells pre-incubated for 2 hrs in presence of 100 uM octreotide followed by compound wash out and subsequently incubated for 70 hrs by Cell Titer Glo assay; type: functional, cell-based
In short: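 Octreotide receptor-blockade variant: NCI-H524 cells (5,000/well) were pretreated with octreotide acetate for 30 min, then given compound for 2 h in a ten-point three-fold series.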

[5] = Drug uptake in tumor of CrTac:NCr-Foxn1nu mouse xenografted with human NCI-H69 cells assessed as DM1 level at 1 mg/kg, iv measured after 24 hrs by LC-MS/MS analysis relative to DM1 alone; type: ADME, organism-based, Neoplasm; conditions: in vivo
In short: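 NCI-H69 subcutaneous tumors of 250-600 mm3 in nude mice, groups of 3, dosed i.v. Free DM1 was given in 10% propylene glycol/WFI, conjugates in 10% propylene glycol/5 mM citrate pH 4. Tumors were excised at 24 h and homogenized 1:4 (w/v) in 0.1 M ammonium bicarbonate pH 8.0. Homogenate was reduced with TCEP in acetonitrile (15 min, 37 °C), capped with 0.2 M NEM (15 min, 37 °C), and DM1-NEM quantified by LC-MS/MS against standards in blank tumor homogenate. Values were normalized to DM1 dose.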

[6] = Half life of the compound in phosphate buffer at 1 mM in presence of GSH by LC-MS/MS analysis; type: physicochemical; conditions: phosphate buffer with GSH
In short: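 Conjugate, added from a 1 mM methanol stock, was incubated in 5 mM GSH at 37 °C. Aliquots taken from 30 min to 6 h were quenched into N-ethyl maleimide in 1% ethanol, and remaining parent conjugate was measured by LC-MS/MS.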

[7] = Half life in Beagle dog at 0.1 mg/kg, iv; type: ADME, organism-based, Canis lupus familiaris; conditions: in vivo
[8] = Cmax in Beagle dog at 0.1 mg/kg, iv; type: ADME, organism-based, Canis lupus familiaris; parameters: dose 0.1 mg/kg, route intravenous; conditions: in vivo
[9] = AUC (0 to 6 hrs) in Beagle dog at 0.1 mg/kg, iv; type: ADME, organism-based, Canis lupus familiaris; parameters: dose 0.1 mg/kg, time < 6 hr, route intravenous; conditions: in vivo
[10] = Clearance in Beagle dog at 0.1 mg/kg, iv; type: ADME, organism-based, Canis lupus familiaris; conditions: in vivo
NCI-H69 [11] = assay: Antitumor activity against human NCI-H69 cells xenografted in CrTac:NCr-Foxn1nu mouse assessed as tumor regression at 2 mg/kg, iv measured up to 40 days; type: functional
In short: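 Female athymic nude mice were implanted subcutaneously in the right flank with 2.5 × 10^6 NCI-H69 cells (RPMI 1640/10% FBS culture) in media:Matrigel (1:1). At 150-250 mm3, mice were randomized into groups of 10. Compound in 10% propylene glycol in 5 mM citrate buffer (pH=4) was given by tail-vein i.v. injection on indicated days. Tumor volume was measured by calipers as (w2 × l)/2, reported as mean ± SEM.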

[12] = Toxicity in CrTac:NCr-Foxn1nu mouse xenografted with human NCI-H69 cells assessed as body weight loss at 2 mg/kg, iv measured up to 40 days; type: organism-based; conditions: in vivo, 960 h
[13] = target: Somatostatin receptor type 1 (Homo sapiens, UniProt P30872); assay: Displacement of [125I]somatostatin from human SSTR1 expressed in CHO-K1 cell membranes after 120 mins
[14] = target: Somatostatin receptor type 3 (Homo sapiens, UniProt P32745); assay: Displacement of [125I]somatostatin from human SSTR3 expressed in CHO-K1 cell membranes after 120 mins
[15] = target: Somatostatin receptor type 4 (Homo sapiens, UniProt P31391); assay: Displacement of [125I]somatostatin from human SSTR4 expressed in CHO-K1 cell membranes after 120 mins
[16] = target: T2, Somatostatin receptor type 5 (Homo sapiens, UniProt P35346); assay: Displacement of [125I]somatostatin from human SSTR5 expressed in CHO-K1 cell membranes after 120 mins
[17] = Apparent permeability from apical to basolateral side in human Caco2 cells; type: ADME, cell-based; conditions: Caco-2
[18] = Antitumor activity against human HCC33 cells xenografted in CrTac:NCr-Foxn1nu mouse assessed as tumor regression at 1 mg/kg, iv measured up to 16 days; type: functional
In short: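 Female athymic nude mice received subcutaneous right-flank implants in media:Matrigel (1:1): 2.5 × 10^6 HCC-33 cells (RPMI 1640/10% FBS) or 1 x 10^7 IMR-32 cells (EMEM/10% FBS). At 150-250 mm3, mice were randomized into groups of 10. Dosing was tail-vein i.v. on indicated days in 0.1% Solutol HS 15/5% mannitol/WFI. Caliper volume was (w2 × l)/2, reported as group mean ± SEM.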

IMR-32 = assay: Antitumor activity against human IMR32 cells xenografted in CrTac:NCr-Foxn1nu mouse assessed as tumor regression at […], iv measured up to 20 days; type: functional
NCI-H69 [19] = assay: Antitumor activity against human NCI-H69 cells xenografted in CrTac:NCr-Foxn1nu mouse assessed as tumor regression at 1.3 mg/kg, iv measured up to 40 days; type: functional, organism-based
In short: (§1)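 Female athymic nude mice were implanted subcutaneously in the right flank with 2.5 × 10^6 NCI-H69 cells in medium/Matrigel 1:1. At 150-250 mm3, animals were randomized into groups of 10. Dosing was by tail-vein injection in 10% propylene glycol in 5 mM citrate pH 4 on the indicated days. Caliper volumes were calculated as (w2 × l)/2 and reported as mean ± SEM.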

[20] = target: T1, Somatostatin receptor type 2; assay: Agonist activity at SSTR2 (unknown origin) assessed as effect on calcium flux incubated for 180 secs by FLIPR assay; type: functional
[21] = target: T1, Somatostatin receptor type 2; assay: Antagonist activity at SSTR2 (unknown origin) assessed as effect on agonist-induced calcium flux incubated for 180 secs by FLIPR assay; type: functional
[22] = target: T2, Somatostatin receptor type 5; assay: Agonist activity at SSTR5 (unknown origin) assessed as effect on calcium flux incubated for 180 secs by FLIPR assay; type: functional
[23] = target: T2, Somatostatin receptor type 5; assay: Antagonist activity at SSTR5 (unknown origin) assessed as effect on agonist-induced calcium flux incubated for 180 secs by FLIPR assay; type: functional
NCI-H69 [24] = assay: Antitumor activity against human NCI-H69 cells xenografted in CrTac:NCr-Foxn1nu mouse assessed as tumor regression at 0.7 mg/kg, iv measured up to 20 days; type: functional, organism-based; in short: as §1

T1 sequence (P30874 whole entry): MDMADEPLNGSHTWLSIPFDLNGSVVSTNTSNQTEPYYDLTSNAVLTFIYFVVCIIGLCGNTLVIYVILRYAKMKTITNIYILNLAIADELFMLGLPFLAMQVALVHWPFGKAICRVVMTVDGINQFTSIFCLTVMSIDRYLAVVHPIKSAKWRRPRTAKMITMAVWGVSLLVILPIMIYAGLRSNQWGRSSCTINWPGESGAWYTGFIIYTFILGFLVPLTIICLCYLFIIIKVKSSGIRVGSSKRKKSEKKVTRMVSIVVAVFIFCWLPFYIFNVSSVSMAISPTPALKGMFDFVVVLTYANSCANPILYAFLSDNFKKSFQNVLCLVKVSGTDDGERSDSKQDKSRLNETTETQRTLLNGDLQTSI
T2 sequence (P35346 whole entry): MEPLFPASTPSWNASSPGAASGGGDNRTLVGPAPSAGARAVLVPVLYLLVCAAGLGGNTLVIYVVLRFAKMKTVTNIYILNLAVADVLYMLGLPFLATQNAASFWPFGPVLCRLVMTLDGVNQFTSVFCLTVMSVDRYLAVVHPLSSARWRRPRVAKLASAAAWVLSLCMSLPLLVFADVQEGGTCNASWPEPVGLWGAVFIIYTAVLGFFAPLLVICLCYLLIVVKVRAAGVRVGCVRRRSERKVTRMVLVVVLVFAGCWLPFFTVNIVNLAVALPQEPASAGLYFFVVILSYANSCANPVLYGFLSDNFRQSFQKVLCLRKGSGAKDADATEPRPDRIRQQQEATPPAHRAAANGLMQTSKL
Somatostatin receptor type 1, sequence (P30872 whole entry): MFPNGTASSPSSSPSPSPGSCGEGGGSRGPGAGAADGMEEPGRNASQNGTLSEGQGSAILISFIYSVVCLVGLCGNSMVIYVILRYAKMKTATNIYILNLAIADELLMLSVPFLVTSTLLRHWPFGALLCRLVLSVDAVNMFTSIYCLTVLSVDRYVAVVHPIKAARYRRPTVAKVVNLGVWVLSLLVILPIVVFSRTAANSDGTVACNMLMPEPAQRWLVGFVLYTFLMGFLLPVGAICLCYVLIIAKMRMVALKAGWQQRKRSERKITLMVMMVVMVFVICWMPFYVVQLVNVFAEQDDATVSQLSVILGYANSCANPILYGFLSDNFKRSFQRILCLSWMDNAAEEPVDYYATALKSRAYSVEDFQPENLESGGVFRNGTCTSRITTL
Somatostatin receptor type 4, sequence (P31391 whole entry): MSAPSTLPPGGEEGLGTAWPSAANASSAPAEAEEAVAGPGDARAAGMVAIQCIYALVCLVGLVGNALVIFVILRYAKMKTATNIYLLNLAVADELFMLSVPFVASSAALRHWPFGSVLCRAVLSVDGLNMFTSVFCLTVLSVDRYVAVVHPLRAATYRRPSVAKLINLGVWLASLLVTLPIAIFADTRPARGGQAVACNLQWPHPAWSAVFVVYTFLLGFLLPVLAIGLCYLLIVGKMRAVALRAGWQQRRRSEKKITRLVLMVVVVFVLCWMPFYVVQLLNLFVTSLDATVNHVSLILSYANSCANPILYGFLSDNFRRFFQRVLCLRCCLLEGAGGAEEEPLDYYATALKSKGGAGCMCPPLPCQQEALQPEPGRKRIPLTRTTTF
Somatostatin receptor type 3, sequence (P32745 whole entry): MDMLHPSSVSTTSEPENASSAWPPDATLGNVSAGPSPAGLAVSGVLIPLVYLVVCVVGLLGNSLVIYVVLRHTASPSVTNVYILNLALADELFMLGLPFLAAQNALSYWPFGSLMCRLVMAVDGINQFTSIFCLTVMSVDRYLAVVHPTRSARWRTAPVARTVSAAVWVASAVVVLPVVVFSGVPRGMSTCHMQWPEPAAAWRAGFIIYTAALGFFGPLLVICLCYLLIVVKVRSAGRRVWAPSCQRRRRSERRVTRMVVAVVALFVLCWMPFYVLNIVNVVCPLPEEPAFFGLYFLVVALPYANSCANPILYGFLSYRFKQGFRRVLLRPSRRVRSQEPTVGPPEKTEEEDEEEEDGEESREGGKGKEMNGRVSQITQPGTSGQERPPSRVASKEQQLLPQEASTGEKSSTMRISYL

CO[C@H]1C(=O)[C@]2(C)[C@@H](OC)C[C@H]3OC[C@@]3(OC(C)=O)[C@H]2[C@H](OC(=O)c2ccccc2)[C@]2(O)C[C@H](OC(=O)[C@H](OC(=O)OCCSSC[C@H](NC(=O)[C@@H]3CSSC[C@H](NC(=O)[C@H](N)Cc4ccccc4)C(=O)N[C@@H](Cc4ccc(O)cc4)C(=O)N[C@H](Cc4c[nH]c5ccccc45)C(=O)N[C@@H](CCCCN)C(=O)N[C@@H]([C@@H](C)O)C(=O)N3)C(N)=O)[C@@H](NC(=O)OC(C)(C)C)c3ccccc3)C(C)=C1C2(C)C
Ki [1]: 0.97 nM | IC50 (NCI-H524 [2]): 7 nM | EC50 [3]: 11 nM | IC50 (NCI-H524 [4]): 14 nM

COc1cc2cc(c1Cl)N(C)C(=O)C[C@H](OC(=O)[C@H](C)N(C)C(=O)CCSSCCCN[C@H](Cc1ccccc1)C(=O)N[C@H]1CSSC[C@@H](C(=O)N[C@@H](Cc3c[nH]c4ccccc34)C(N)=O)NC(=O)[C@H](C(C)C)NC(=O)[C@H](CCCCN)NC(=O)[C@@H](Cc3c[nH]c4ccccc34)NC(=O)[C@H](Cc3ccc(O)cc3)NC1=O)[C@@]1(C)O[C@H]1[C@H](C)[C@@H]1C[C@@](O)(NC(=O)O1)[C@H](OC)/C=C/C=C(\C)C2
Ki [1]: 0.19 nM | IC50 (NCI-H524 [2]): 22 nM | IC50 (NCI-H524 [4]): 115 nM | Drug uptake [5]: Active

COc1cc2cc(c1Cl)N(C)C(=O)C[C@H](OC(=O)[C@H](C)N(C)C(=O)CCSSCCCN[C@H](Cc1ccccc1)C(=O)N[C@H]1CSSC[C@@H](C(=O)N[C@H](CO)[C@@H](C)O)NC(=O)[C@H]([C@@H](C)O)NC(=O)[C@H](CCCCN)NC(=O)[C@@H](Cc3c[nH]c4ccccc34)NC(=O)[C@H](Cc3ccccc3)NC1=O)[C@@]1(C)O[C@H]1[C@H](C)[C@@H]1C[C@@](O)(NC(=O)O1)[C@H](OC)/C=C/C=C(\C)C2
Ki [1]: 0.12 nM | IC50 (NCI-H524 [2]): 30 nM | IC50 (NCI-H524 [4]): 221 nM | Drug uptake [5]: Active

COc1cc2cc(c1Cl)N(C)C(=O)C[C@H](OC(=O)[C@H](C)N(C)C(=O)CCSSC[C@H](NC(=O)[C@@H]1CSSC[C@H](NC(=O)[C@H](N)Cc3ccccc3)C(=O)N[C@@H](Cc3ccc(O)cc3)C(=O)N[C@H](Cc3c[nH]c4ccccc34)C(=O)N[C@@H](CCCCN)C(=O)N[C@@H]([C@@H](C)O)C(=O)N1)C(N)=O)[C@@]1(C)O[C@H]1[C@H](C)[C@@H]1C[C@@](O)(NC(=O)O1)[C@H](OC)/C=C/C=C(\C)C2
Ki [1]: 0.022 nM | IC50 (NCI-H524 [2]): 10 nM | EC50 [3]: 1 nM | half-life at 1000 µM [6]: 0.167 h | half-life [7]: 2.33 h | Cmax [8]: 708 nM | AUC(0-t) at 6 h [9]: 0.47 µM·h | clearance [10]: 1.66 mL/min/kg | Activity (NCI-H69 [11]): 100% | Activity [12]: Non-Toxic | IC50 (NCI-H524 [4]): 910 nM | Kd [13]: 310 nM | Kd [14]: 19.8 nM | Kd [15]: 5480 nM | Kd [16]: 9.6 nM | Papp A→B [17]: 0.018 ×10⁻⁶ cm/s | Activity [18]: 100% | Activity (IMR-32): 100% | Drug uptake [5]: Active | Activity (NCI-H69 [19]): Active | Activity [20]: Active | Activity [21]: Active | Activity [22]: Active | Activity [23]: Active

COc1cc2cc(c1Cl)N(C)C(=O)C[C@H](OC(=O)[C@H](C)N(C)C(=O)CCSSC(C)(C)[C@H](NC(=O)[C@@H]1CSSC[C@H](NC(=O)[C@H](N)Cc3ccccc3)C(=O)N[C@@H](Cc3ccc(O)cc3)C(=O)N[C@H](Cc3c[nH]c4ccccc34)C(=O)N[C@@H](CCCCN)C(=O)N[C@@H]([C@@H](C)O)C(=O)N1)C(N)=O)[C@@]1(C)O[C@H]1[C@H](C)[C@@H]1C[C@@](O)(NC(=O)O1)[C@H](OC)/C=C/C=C(\C)C2
Ki [1]: 0.015 nM | IC50 (NCI-H524 [2]): 8 nM | half-life at 1000 µM [6]: 0.947 h | half-life [7]: 1.38 h | Cmax [8]: 867 nM | AUC(0-t) at 6 h [9]: 0.769 µM·h | clearance [10]: 1.09 mL/min/kg | Activity (NCI-H69 [11]): 100% | Activity [12]: Non-Toxic | IC50 (NCI-H524 [4]): 1040 nM

COc1cc2cc(c1Cl)N(C)C(=O)C[C@H](OC(=O)[C@H](C)N(C)C(=O)CCSSC[C@H](NC(=O)[C@@H]1CSSC[C@H](NC(=O)[C@H](N)Cc3ccccc3)C(=O)N[C@@H](Cc3ccc(O)cc3)C(=O)N[C@H](Cc3c[nH]c4ccccc34)C(=O)N[C@@H](CCCCNC(=O)NCCCCCCN)C(=O)N[C@@H]([C@@H](C)O)C(=O)N1)C(N)=O)[C@@]1(C)O[C@H]1[C@H](C)[C@@H]1C[C@@](O)(NC(=O)O1)[C@H](OC)/C=C/C=C(\C)C2
Ki [1]: 3350 nM | IC50 (NCI-H524 [2]): 581 nM | IC50 (NCI-H524 [4]): 644 nM | Activity (NCI-H69 [24]): inactive
